Bioassay records (PubChem BioAssay)
Shown are actives, neighbours in structure and some others; about 5.2% of the full set was active somewhere.
EBNA-1 inhibitor: EBNA-1 DNA-binding inhibitors, primary screen, biochemical, fluorescence polarization | actives 0.34% (n = 300,000) | inhibition, % at 14.8 µM; in the data active = inhibition above about 28%
HCV core dimer: inhibitors of HCV core protein dimerization, primary screen, biochemical, TR-FRET, high-throughput. TR-FRET GST/Flag-core106 dimerization, 1536-well. inhibition, % at 5 µM. actives 0.33% (n = 300,000). AID 1899, 2009;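 active = inhibition above the mean of all tested compounds plus 3 SD, set per screening campaign, cut at about 45% in these data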
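System: GST-tagged and Flag-tagged HCV core protein residues 1-106 / Input: core106 proteins, GST 13.5 nM and Flag 17 nM / Buffer or medium: KF-containing HEPES buffer, pH 7.45, DTT, CHAPS, BSA / Probe or stimulus: Eu-anti-GST and XL665-anti-Flag labelled anti-tag antibodies / Schedule: 4 h, 22.5 °C incubation / Technique: TR-FRET 671 and 617 nm emission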
ALR inh: inhibitors of human ALR sulfhydryl oxidase, primary screen, biochemical, H2O2 detection, HRP-luminol luminescence, single point. FAD-linked sulfhydryl oxidase ALR (Homo sapiens), P55789. purified ALR, DTT oxidation. inhibition, % (concentration not given with the values). actives 3.8% (n = 290,000). AID 485317, 2010;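 active = mean replicate inhibition above about 79%, with every replicate also reaching it, limit read from the data; inconclusive = only one of the two criteria met; inactive = mean below limit and not every replicate reaching it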
Target sequence (P55789 whole entry, looked up): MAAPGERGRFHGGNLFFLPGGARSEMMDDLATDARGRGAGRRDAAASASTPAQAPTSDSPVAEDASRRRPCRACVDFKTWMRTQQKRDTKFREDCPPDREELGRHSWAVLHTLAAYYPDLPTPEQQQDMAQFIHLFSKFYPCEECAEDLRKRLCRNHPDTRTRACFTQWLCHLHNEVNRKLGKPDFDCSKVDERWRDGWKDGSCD
PfM18AAP inh: PfM18AAP inhibitors, malaria aminopeptidase, primary screen, biochemical, QFRET, recombinant enzyme; H-Glu-NHMec fluorogenic cleavage; AID 1822, 2009; M18 aspartyl aminopeptidase (Plasmodium falciparum 3D7); inhibition, % at 7.35 µM; actives 1.2% (n = 290,000);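 active = inhibition above the campaign mean inhibition over all tested compounds plus 3 SD, cut at about 28% in these data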
ZTA counter: counter-screen for EBNA-1 inhibitors: inhibitors of Epstein-Barr virus ZTA. AID 2234. actives 0.15% (n = 320,000). P03206. inhibition, % at 11 µM. ZTA-DNA binding, fluorescence polarization; in the data active = inhibition above about 33%
Target sequence (P03206 whole entry, looked up): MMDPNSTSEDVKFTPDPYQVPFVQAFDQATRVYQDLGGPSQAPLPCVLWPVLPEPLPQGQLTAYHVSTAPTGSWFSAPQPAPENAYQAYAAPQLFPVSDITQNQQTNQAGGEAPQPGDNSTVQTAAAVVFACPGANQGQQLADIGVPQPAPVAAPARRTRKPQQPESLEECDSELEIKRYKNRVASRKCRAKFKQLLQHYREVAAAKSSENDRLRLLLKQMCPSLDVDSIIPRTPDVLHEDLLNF
NS3 helicase inh: inhibitors of HCV NS3 helicase, primary screen, biochemical, Cy5 molecular beacon fluorescence; NS3 helicase DNA unwinding; AID 1800, 2009; actives 0.56% (n = 290,000); inhibition, % at 10.9 µM;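 active = inhibition above the mean of all tested compounds plus 3 SD, set per campaign, cut at about 35% in these data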
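Compound dosing – single dose, 10.9 µM nominal final, DMSO 0.8% final · System – NS3 helicase fragment of HCV · Buffer or medium – MOPS pH 6.5, MgCl2, DTT, Tween20, BSA · Signal – Cy5 beacon fluorescence read at start and 1 h · Also added – annealed dual-labelled DNA beacon duplex, ATP-started · Schedule – 1 h at 25 °C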
Of the large screens only hits and unclear results are named; the others gave an inactive call.

O=C(CSc1nnc(CNC(=O)c2cccs2)o1)Nc1cccc(F)c1	ALR inh 99
Cc1ccc(N2C(=O)c3ccc(C(=O)O)cc3C2=O)cc1C	ALR inh 95
COc1ccc(-c2nc(CS(=O)CC(=O)NCc3ccc(C)cc3)c(C)o2)cc1OC (centres undefined)	ALR inh 99
Cc1nc2ccccc2n1CC(=O)c1ccccc1	none
O=C(Nc1ccon1)c1sc2cc(F)ccc2c1Cl	none
COc1cc(CNc2cc(C)ccc2C)cc(OC)c1OC	ALR inh 99
Nc1ccc(CCc2ccc(N)cc2)cc1	ALR inh 85 (no result: PfM18AAP inh, NS3 helicase inh)
O=C(NCC(c1ccco1)N1CCN(c2ccccc2)CC1)c1ccco1 (centres undefined)	none (no result: PfM18AAP inh, NS3 helicase inh)
COc1ccc(NC(=O)CSc2nc3c(cc2C#N)CN(C)CC3)cc1	ALR inh 97 (no result: PfM18AAP inh, NS3 helicase inh)
Oc1cc(O)c2c(c1)O[C@H](c1ccc(O)c(O)c1)[C@@H](O)C2	ALR inh 95 (no result: PfM18AAP inh, NS3 helicase inh)
CCOC(=O)c1sc(NC(=O)Cn2nnc3sc4c(c3c2=O)CCC(C(C)(C)C)C4)nc1C (centres undefined)	HCV core dimer 46
O=C(O)c1cc(Cl)c(Cl)cc1C(=O)Nc1cccc2cccnc12	none
O=C(Nc1ccccc1Br)C1CC(=O)N(c2ccc3c4c(cccc24)CC3)C1 (centres undefined)	none
NS(=O)(=O)c1ccc(NC(=S)N2CCN(c3cccc(Cl)c3)CC2)cc1	PfM18AAP inh 28.8
O=C(CCN1CCOCC1)NNC(=S)NC(=O)c1ccc(Br)cc1	ALR inh 99, PfM18AAP inh 30
CCOc1ccc(/C=C2/SC(=S)N(C(C(=O)O)c3ccccc3)C2=O)cc1OCC (centres undefined)	none (no result: EBNA-1 inhibitor, HCV core dimer, ALR inh, ZTA counter)
COc1ccc(N(C(=O)COc2ccc(C)cc2)S(=O)(=O)c2ccc(C)cc2)cc1	none
COc1ccc(N2C(=O)CC(Sc3nc(C)c4c(n3)CCCC4)C2=O)cc1 (centres undefined)	none
C#CCOCCOCCOCCNc1nc(N2CCN(C(=O)CCCCCCCCCCNC(=O)[C@H]([C@@H](C)CC)n3cc(CCCCN=C(N)N)nn3)CC2)nc(N2CCN(C(=O)CCCCCCCCCCNC(=O)[C@H](CCCCN)n3cc(C[C@@H](C)CC)nn3)CC2)n1	ZTA counter 126 (no result: PfM18AAP inh, NS3 helicase inh)
COCCn1c(=NC(=O)CSCC(=O)Nc2cc(C)on2)sc2cc(C(=O)OC)ccc21	ALR inh 92
O=C1c2ccccc2C(=O)N1CCc1ccccn1	none
Cc1ccc2c(c1)[nH]c1c(N3CCN(Cc4ccccc4)CC3)ncnc12	ALR inh 98
C=CCOc1ccc(CNc2ccc3[nH]c(=O)[nH]c3c2)cc1	ALR inh 99.4
O=C(NCc1ccco1)c1ccc(COc2ccccc2Cl)cc1	ALR inh 99
COc1ccccc1CNC(=O)C1CCN(S(=O)(=O)c2ccc(-n3cnnn3)cc2)CC1	none (no result: ALR inh)
Cc1ccc(N2CC(C(=O)Nc3cccnc3)CC2=O)cc1Cl (centres undefined)	none
COc1ccc(Cc2nc3ccc(C(=O)NC(C)c4cnn(C)c4)cc3o2)cc1 (centres undefined)	none (no result: EBNA-1 inhibitor, HCV core dimer, ZTA counter)
N#Cc1ccccc1S(=O)(=O)N1CCC(C(=O)NCc2ccccc2CN2CCCC2)CC1	none (no result: EBNA-1 inhibitor, HCV core dimer, PfM18AAP inh, NS3 helicase inh)
Cc1cc(S(=O)(=O)N2CCN(c3ccccc3F)CC2)ccc1-n1cnnn1	none
O=[N+]([O-])c1cc2c(cc1/C=N/n1c(-c3ccccc3)n[nH]c1=S)OCO2	ALR inh 87
COc1ccc(C2C(C(C)=O)=C(C)N=c3s/c(=C\c4cc(C)n(C)c4C)c(=O)n32)c(OC)c1 (centres undefined)	none
CN1CCN(C(=O)CCCN2C(=O)/C(=C/c3ccccc3)SC2=S)CC1	none
Cc1ccc(CN2C(=O)CC(Nc3ccc(N4CCOCC4)cc3)C2=O)cc1 (centres undefined)	ALR inh 99.5
CN(Cc1ccccc1)C(=S)NC(=O)c1ccccc1	none
CC(C)CNC(=O)CSc1ccc(S(=O)(=O)N2CCN(C)CC2)cn1	none (no result: EBNA-1 inhibitor, HCV core dimer, PfM18AAP inh, NS3 helicase inh)
CC1CCCC(C)N1C(=O)COC(=O)CNC(=O)c1ccccc1 (centres undefined)	none (no result: EBNA-1 inhibitor, HCV core dimer, PfM18AAP inh, NS3 helicase inh)
O=c1c2ccccc2c(=O)n(Cc2ccccc2)n1Cc1ccccc1	none
CC(=O)NCC(=O)OC(C)C(=O)Nc1ccc(C(C)=O)cc1 (centres undefined)	none
O=C(CSCc1nc2scc(-c3cccs3)c2c(=O)[nH]1)Nc1ccccn1	none
CCN1C(=O)c2ccc(C(=O)Nc3c(C)cc(C)cc3C)cc2C1=O	none
O=[N+]([O-])c1ccccc1/C=N/n1c(C(F)(F)F)n[nH]c1=S	ALR inh 95
CCOc1cc(/C=N/NC(=O)CCCC(=O)NC2CCCCC2)ccc1O	ALR inh 99.0
Cc1ccc(C)c(S(=O)(=O)N2CCN(C(=O)[C@H](C)N3C(=O)C4CC=CCC4C3=O)CC2)c1 (some centres undefined)	none (no result: EBNA-1 inhibitor, HCV core dimer, PfM18AAP inh, NS3 helicase inh)
CC1C(=O)NN=C1C(=O)N/N=C\c1ccc(O)cc1O (centres undefined)	ALR inh 98
O=C(Nc1ccc(Nc2ccccc2)cc1)N1CCOCC1	ALR inh 99
OCc1ccccc1SSc1ccccc1CO	ALR inh 98 (no result: PfM18AAP inh, NS3 helicase inh)
O=C(Nc1ccc(O)cc1)c1ccc2c(c1)C(=O)N(N1C(=O)c3ccccc3C1=O)C2=O	ALR inh 91
CC(C)C(=O)N(c1ccc2oc(=O)sc2c1)S(=O)(=O)c1ccccc1	ALR inh 96
COc1ccc(CNc2ccc(C)c(C)c2)c(OC)c1OC	none
c1cc2c(cc1C1=NNC(=NC3CC3)SC1)OCCO2	PfM18AAP inh 31
COc1ccc(C2Nc3ccccc3NC3=C2C(=O)CC(C)(C)C3)c(OC)c1OC (centres undefined)	ALR inh 98
COCCN1C(=O)C(=O)/C(=C(/O)c2ccc3c(c2)OCCO3)C1c1ccc(C(=O)OC)cc1 (centres undefined)	none
O=C1NC(=O)/C(=C/c2cc3c(cc2Br)OCO3)S1	ALR inh 96.5
COc1cn(-c2ccccc2)nc1C(=O)Nc1ccc(C)cc1Cl	none
COc1ccc(S(=O)(=O)N2CCN=C2SCc2cccnc2)cc1	ALR inh 99
COc1ccc(S(=O)(=O)N2CCC(C(=O)NCc3cccnc3)CC2)cc1OC	none
COC(C/C=C\C(=O)[C@H](C)OCc1ccccc1)OC	ALR inh 83.2 (no result: PfM18AAP inh, NS3 helicase inh)
C#Cc1ccc([C@@H]2C=C(C(=O)NCc3ccccc3)O[C@H](OCCCCO)C2)cc1	HCV core dimer 52 (no result: PfM18AAP inh, NS3 helicase inh)
O=C(CCCCC(=O)NCCc1ccccc1)NCCc1ccccc1	none
CC(=O)c1cccc(S(=O)(=O)NCC(C)(C)N2CCOCC2)c1	none
C=CCSc1nnc2c(n1)OC(c1ccco1)Nc1ccccc1-2 (centres undefined)	ALR inh 98
COCCn1c(SCc2cnc(-c3ccccc3)s2)nnc1-c1ccncc1	ALR inh 99
